Results as given in ChEMBL document CHEMBL1914300, “Anti-inflammatory amino acid derivatives from the ascidian Herdmania momus” (J Nat Prod, 2011).
Active and inactive are the calls of the source. The calls are words filed in the database; no cut-off is given here.

Columns and labels:
[1] = tested on: Staphylococcus aureus; assay: Antibacterial activity against Staphylococcus aureus at 30 ug/disk by agar diffusion assay; type: functional, organism-based
[2] = tested on: Escherichia coli; assay: Antibacterial activity against Escherichia coli at 30 ug/disk by agar diffusion assay; type: functional, organism-based
[3] = tested on: Klebsiella aerogenes; assay: Antibacterial activity against Klebsiella aerogenes at 30 ug/disk by agar diffusion assay; type: functional, organism-based
[4] = tested on: Salmonella typhimurium; assay: Antibacterial activity against Salmonella Typhimurium at 30 ug/disk by agar diffusion assay; type: functional, organism-based; conditions: Salmonella enterica subsp. enterica serovar Typhimurium
[5] = tested on: Enterobacter cloacae; assay: Antibacterial activity against Enterobacter cloacae at 30 ug/disk by agar diffusion assay; type: functional, organism-based
[6] = tested on: RAW264.7; assay: Inhibition of NO production in LPS-stimulated mouse RAW264.7 cells assessed as nitrite accumulation after 10 mins by Griess reaction method; type: functional, cell-based; conditions: RAW264.7, 10 min
In short: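 Cells were stimulated 24 h with LPS (1 μg/mL) alone or with samples (250, 50, 10, 2 μM). Supernatant was mixed 1:1 with Griess reagent (0.1% naphthalene diamine dihydrochloride, 1% sulfanilamide, 2.5% H3PO4) for 10 min at room temperature. Absorbance at 540 nm was converted against a sodium nitrite standard curve. Mean ± SD of triplicates.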

[7] = tested on: RAW264.7; assay: Inhibition of LPS-induced iNOS mRNA expression in mouse RAW264.7 cells at 12.5 to 50 uM by […]; type: functional, cell-based
In short: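 Total RNA from LPS (1 μg/mL)-stimulated cells was isolated by Tri-Reagent. RNA (1 μg) was primed with oligo(dT)18 (70 °C, 5 min) and reverse-transcribed with M-MuLV and 0.5 μM dNTP (25 °C 5 min, 37 °C 60 min), then inactivated at 70 °C for 15 min.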

[8] = tested on: RAW264.7; assay: Antiinflammatory activity in mouse RAW264.7 cells assessed as suppression of LPS-stimulated IL6 production at 25 to 50 uM after 24 hrs by ELISA; type: functional, cell-based
In short: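 Cells at 1.5 × 10^5 cells/mL were preincubated 18 h, then given LPS (1 μg/mL) plus samples (50 and 25 μM) for 24 h. Samples were dissolved in EtOH and diluted in DMEM, with final solvent ≤0.1%. IL-6 in the supernatant was measured by mouse ELISA. Mean ± SD of triplicate experiments.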

[9] = tested on: RAW264.7; assay: Antiinflammatory activity in mouse RAW264.7 cells assessed as inhibition of LPS-stimulated IL6 mRNA expression at 12.5 to 50 uM by RT-PCR; type: functional, cell-based
[10] = target: T1, Prostaglandin G/H synthase 2 (Mus musculus) (UniProt Q05769); assay: Inhibition of COX2-mediated PGE2 production in LPS-stimulated mouse RAW264.7 cells at 25 to 50 uM by ELISA
T1 sequence (whole entry): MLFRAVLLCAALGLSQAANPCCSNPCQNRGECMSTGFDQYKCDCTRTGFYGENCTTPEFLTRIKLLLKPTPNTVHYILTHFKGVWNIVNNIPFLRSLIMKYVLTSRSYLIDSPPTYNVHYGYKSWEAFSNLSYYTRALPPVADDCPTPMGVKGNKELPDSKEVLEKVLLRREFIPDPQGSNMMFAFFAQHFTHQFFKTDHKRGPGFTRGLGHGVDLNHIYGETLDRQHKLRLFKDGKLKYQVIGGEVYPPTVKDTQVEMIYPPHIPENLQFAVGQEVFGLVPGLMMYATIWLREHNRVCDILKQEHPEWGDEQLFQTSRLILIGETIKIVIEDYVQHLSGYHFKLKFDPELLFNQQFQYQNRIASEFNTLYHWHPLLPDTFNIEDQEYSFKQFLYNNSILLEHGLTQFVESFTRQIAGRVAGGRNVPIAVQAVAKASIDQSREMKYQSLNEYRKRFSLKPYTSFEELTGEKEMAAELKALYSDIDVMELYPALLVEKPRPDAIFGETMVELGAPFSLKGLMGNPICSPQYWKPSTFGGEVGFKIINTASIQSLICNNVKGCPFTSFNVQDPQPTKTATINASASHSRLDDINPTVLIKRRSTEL

[11] = tested on: RAW264.7; assay: Cytotoxicity against mouse RAW264.7 cells after 24 hrs by WST-1 assay; type: cell-based; conditions: RAW264.7, 24 h
In short: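 Cells were exposed 24 h to LPS (1 μg/mL) alone or with samples (250, 50, 10, 2 μM). WST-1 reagent was then added for 2 h, and formazan was read at 450 nm. Mean ± SD of triplicate experiments.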

IC50 [6] | inhibition [10] | Structure (SMILES) | Activity [1] | Activity [2] | Activity [3] | Activity [4] | Activity [5] | inhibition [7] | Activity [8] | inhibition [9] | IC50 [11]
96 µM | Active | N=C(N)NCCC[C@@H](NC(=O)c1ccc(OC(=O)c2ccc(O)cc2)cc1)C(=O)O [HERDMANINE C] | inactive | inactive | inactive | inactive | inactive | Active | Active | Active | –
– | – | N=C(N)NCCC[C@@H](NC(=O)c1ccc(OC(=O)c2c[nH]c3ccccc23)cc1)C(=O)O | inactive | inactive | inactive | inactive | inactive | – | – | – | –
9 µM | Active | N[C@@H](Cc1ccc(OC(=O)c2c[nH]c3cc(Br)c(O)cc23)cc1)C(=O)O [HERDMANINE D] | inactive | inactive | inactive | inactive | inactive | Active | Active | Active | 170 µM
